Data published in ChEMBL document CHEMBL2346617, “Euryspongins A-C, three new unique sesquiterpenes from a marine sponge Euryspongia sp” (Bioorg Med Chem Lett, 2013).
Calls of active or inactive are those of the source. The calls are words filed in the database; no cut-off is given here.

Assays:
Jurkat = test: Antiproliferative activity against human Jurkat cells at 45 uM; assay type: functional, cell-based
Summary of the method: (§1)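 Proliferation of human cancer cell lines HCT-15 (colon) and Jurkat (T-cell lymphoma) was tested at a single concentration of 45 μM per compound.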

[1] = target: T1, Tyrosine-protein phosphatase non-receptor type 1 (Homo sapiens) (UniProt P18031); test: Inhibition of PTP1B (unknown origin) at 35 to 40 uM
T1 sequence (whole entry): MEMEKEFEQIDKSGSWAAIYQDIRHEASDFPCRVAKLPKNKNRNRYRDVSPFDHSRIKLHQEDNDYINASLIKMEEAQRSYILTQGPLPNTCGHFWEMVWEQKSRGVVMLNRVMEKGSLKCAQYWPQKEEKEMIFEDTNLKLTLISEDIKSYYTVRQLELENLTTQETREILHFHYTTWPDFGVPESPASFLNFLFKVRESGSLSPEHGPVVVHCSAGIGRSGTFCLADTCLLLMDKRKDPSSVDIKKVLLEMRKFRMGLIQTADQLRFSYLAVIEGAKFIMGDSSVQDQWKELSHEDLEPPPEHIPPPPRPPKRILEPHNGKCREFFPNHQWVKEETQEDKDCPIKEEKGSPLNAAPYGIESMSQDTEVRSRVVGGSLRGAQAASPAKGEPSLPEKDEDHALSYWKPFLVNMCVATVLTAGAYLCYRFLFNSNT

HCT-15 = test: Antiproliferative activity against human HCT15 cells at 45 uM; assay type: functional, cell-based; summary of the method: as §1
[2] = target: T2, Tyrosine-protein phosphatase non-receptor type 1 (Homo sapiens, UniProt P18031); test: Inhibition of PTP1B (unknown origin)
T2 sequence (P18031 whole entry): T1 sequence (whole entry)

| Structure (SMILES) | inhibition (Jurkat) | inhibition [1] | inhibition (HCT-15) | IC50 [2] [µM] |
| --- | --- | --- | --- | --- |
| CC1=C[C@@H]2CC(C)(C)[C@H]1C[C@H](O)C1=CC(=O)O[C@@H]12 (relative stereo) | inactive | inactive | inactive |  |
| CC1=C[C@@H]2CC(C)(C)[C@H]1C[C@H](O)c1ccoc12 (relative stereo) | inactive | inactive | inactive |  |
| CO[C@]12OC(=O)C=C1[C@@H](O)C[C@H]1C(C)=C[C@@H]2CC1(C)C (relative stereo) | inactive | inactive | inactive |  |
| CC1=C[C@@H]2CC(C)(C)[C@H]1/C=C\c1ccoc12 (relative stereo) [REL-DEHYDROEURYSPONGIN A] | inactive |  | inactive | 3.6 |
